Changes are numbered by the printed parent chain. Activity calls are given as the source filed them. The calls are words filed in the database; no cut-off is given here.
Columns and labels:
[1] = target: T1, Peroxisome proliferator-activated receptor alpha (Homo sapiens, UniProt Q07869); test: Transactivation of human GAL4-fused PPARalpha LBD expressed in human HepG2 cells after 24 hrs by renilla luciferase reporter gene assay; format: cell-based
T1 sequence (Q07869 whole entry): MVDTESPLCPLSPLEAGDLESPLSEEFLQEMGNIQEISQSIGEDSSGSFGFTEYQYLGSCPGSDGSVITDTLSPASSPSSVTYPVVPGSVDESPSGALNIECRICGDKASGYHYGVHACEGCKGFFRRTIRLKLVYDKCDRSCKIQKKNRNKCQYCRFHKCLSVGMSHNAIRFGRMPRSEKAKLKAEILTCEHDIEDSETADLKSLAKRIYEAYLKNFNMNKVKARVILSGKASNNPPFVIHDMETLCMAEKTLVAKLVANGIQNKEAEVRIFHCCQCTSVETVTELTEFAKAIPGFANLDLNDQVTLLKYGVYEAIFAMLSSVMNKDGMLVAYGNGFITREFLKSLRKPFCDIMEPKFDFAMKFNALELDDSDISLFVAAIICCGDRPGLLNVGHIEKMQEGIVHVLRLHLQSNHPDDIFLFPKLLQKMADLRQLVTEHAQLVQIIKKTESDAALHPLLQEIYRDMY

[2] = Protein binding in human plasma at 20 uM after 5 hrs by LC/MS/MS analysis; format: ADME, cell-free; conditions: read-out: PPB (converted)
Method in brief: (§1)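 Compound at 20 μM incubated with plasma at 37°C for 5 h; percent bound to protein determined. Final DMSO 0.2%.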

[3] = Apparent permeability from apical to basolateral side in human Caco2 cells at 25 uM measured up to 2 hrs by LC/MS/MS analysis; format: ADME, cell-based; conditions: Caco-2
Method in brief: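 Caco-2 monolayers; permeability measured apical-to-basolateral (A–B) at 25 μM compound, reported as ×10⁻⁶ cm/s.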

[4] = target: Peroxisome proliferator-activated receptor alpha (Homo sapiens) (UniProt Q07869); test: Displacement of fluormone pan-PPAR green from GST-tagged human PPARalpha ligand binding domain after 3 hrs by TR-FRET assay
[5] = target: T2, Peroxisome proliferator-activated receptor alpha (Rattus norvegicus, UniProt P37230); test: Transactivation of rat GAL4-fused PPARalpha expressed in human HepG2 cells after 24 hrs by dual renilla-luciferase reporter gene assay; format: cell-based
T2 sequence (P37230 whole entry): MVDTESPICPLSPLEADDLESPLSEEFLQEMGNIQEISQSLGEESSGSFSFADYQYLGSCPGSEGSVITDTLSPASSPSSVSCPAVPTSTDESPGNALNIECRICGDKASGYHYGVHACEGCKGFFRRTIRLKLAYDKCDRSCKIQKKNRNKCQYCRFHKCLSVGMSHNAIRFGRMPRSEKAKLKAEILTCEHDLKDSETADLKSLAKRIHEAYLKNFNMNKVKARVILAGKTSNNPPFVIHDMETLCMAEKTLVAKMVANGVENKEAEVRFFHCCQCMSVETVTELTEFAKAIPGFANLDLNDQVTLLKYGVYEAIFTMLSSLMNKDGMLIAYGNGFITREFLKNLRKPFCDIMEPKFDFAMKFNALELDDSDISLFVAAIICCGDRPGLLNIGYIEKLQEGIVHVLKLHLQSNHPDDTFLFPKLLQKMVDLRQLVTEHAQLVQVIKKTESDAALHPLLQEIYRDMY
Method in brief: (§2)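 HepG2 cells carried GAL4-fused human PPARγ or PPARδ, or mouse or rat PPARα, plus the 4xUAS-tk-luc reporter. Cells treated across a concentration range for 24 h. Luciferase normalized to Renilla activity and expressed as fold induction over vehicle, set as 1.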

[6] = Solubility of the compound in pH 7.4 PBS at 100 uM incubated for 10 mins under shaking condition by HPLC analysis; format: physicochemical
Method in brief: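 Aqueous solubility determined in PBS, pH 7.4; reported in μM.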

[7] = Metabolic stability in rat liver microsomes assessed as parent compound remaining at 0.5 uM after 60 mins in presence of NADPH by LC/MS/MS analysis; format: ADME, Microsome; conditions: liver microsomes, read-out: Stability
Method in brief: (§3)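 Compound at 0.5 μM incubated with liver microsomes at 37°C for 1 h; result given as percent remaining. Final DMSO 0.2%.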

[8] = Protein binding in rat plasma at 20 uM after 5 hrs by LC/MS/MS analysis; format: ADME, cell-free; conditions: read-out: PPB; method in brief: as §1
[9] = target: T3, Peroxisome proliferator-activated receptor alpha (Mus musculus, UniProt P23204); test: Transactivation of mouse GAL4-fused PPARalpha expressed in human HepG2 cells after 24 hrs by dual renilla-luciferase reporter gene assay; format: cell-based; method in brief: as §2
T3 sequence (P23204 whole entry): T2 sequence (P37230 whole entry) with L41I, S50G, A85V, V86I, T88A, N96S, A135V, A207G, N265D

[10] = Metabolic stability in human liver microsomes assessed as parent compound remaining at 0.5 uM after 60 mins in presence of NADPH by LC/MS/MS analysis; format: ADME, Microsome; conditions: liver microsomes, read-out: Stability; method in brief: as §3
[11] = Effect on cyclophilinA expression in human FLC4 cells after 48 hrs by SYBR green dye-based RT-PCR analysis; format: ADME, cell-based
Rattus norvegicus [12] = test: […] activity in fructose-challenged Sprague-Dawley rat assessed as increase in liver ACADM mRNA expression at 30 mg/kg, po administered once daily via gavage for 2 weeks measured after 5 hrs fasting by SYBR green dye-based RT-PCR analysis; format: functional, organism-based
Method in brief: (§4)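 Male rats were given 25% fructose in drinking water for 3 weeks. They then received 30 mg/kg/day orally in 0.5% methylcellulose (vehicle control) for 2 more weeks while fructose continued. Liver mRNA was measured by real-time RT-PCR, normalized to β2-microglobulin and set as 1 in the vehicle group. Values are means ± S.D.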

Rattus norvegicus [13] = test: […] activity in fructose-challenged Sprague-Dawley rat assessed as increase in liver ACOX1 mRNA expression at 30 mg/kg, po administered once daily via gavage for 2 weeks measured after 5 hrs fasting by SYBR green dye-based RT-PCR analysis; format: functional, organism-based; method in brief: as §4
Rattus norvegicus [14] = test: […] activity in fructose-challenged Sprague-Dawley rat assessed as increase in liver CPT1A mRNA expression at 30 mg/kg, po administered once daily via gavage for 2 weeks measured after 5 hrs fasting by SYBR green dye-based RT-PCR analysis; format: functional, organism-based; method in brief: as §4
Rattus norvegicus [15] = test: […] activity in fructose-challenged Sprague-Dawley rat assessed as reduction in serum triglyceride level at 30 mg/kg, po administered once daily via gavage for 2 weeks measured after 5 hrs fasting; format: functional, organism-based
Method in brief: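 Male rats had 25% fructose in drinking water for 3 weeks, then oral dosing at 30 mg/kg/day for 2 weeks with fructose continued. The vehicle group got 0.5% methylcellulose. Serum triglyceride was measured after the 2-week treatment.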

Rattus norvegicus [16] = test: […] activity in fructose-challenged Sprague-Dawley rat assessed as increase in liver SLC25A20 mRNA expression at 30 mg/kg, po administered once daily via gavage for 2 weeks measured after 5 hrs fasting by SYBR green dye-based RT-PCR analysis; format: functional, organism-based; method in brief: as §4

| EC50 [1] [µM] | fraction unbound at 5 h, 20 µM [2] | Papp A→B at 2 h, 25 µM [3] [×10⁻⁶ cm/s] | IC50 [4] [µM] | EC50 [5] [µM] | solubility at 10 min, 100 µM [6] [µM] | remaining at 1 h, 0.5 µM [7] [%] | fraction unbound at 5 h, 20 µM [8] | EC50 [9] [µM] | remaining at 1 h, 0.5 µM [10] [%] | Compound | Activity [11] | Activity (Rattus norvegicus [12]) | Activity (Rattus norvegicus [13]) | Activity (Rattus norvegicus [14]) | Activity (Rattus norvegicus [15]) | Activity (Rattus norvegicus [16]) |
| --- | --- | --- | --- | --- | --- | --- | --- | --- | --- | --- | --- | --- | --- | --- | --- | --- |
| 0.66 | 0.003 | 51.8 | 4.48 | 15.9 | > 95 | 87 | 0.01 | 11.3 | 91 | Cc1cc(C(=O)O)c2c(C(C)C)nn(-c3ccc(Cl)cc3)c2n1 | Non-Toxic |  |  |  |  |  |
|  |  |  |  |  |  |  |  |  |  | CC(C)OC(=O)C(C)(C)Oc1ccc(C(=O)c2ccc(Cl)cc2)cc1 |  | Active | Active | Active | Active | Active |

Source: ChEMBL document CHEMBL4385646, “Structural development of 1H-pyrazolo-[3,4-b]pyridine-4-carboxylic acid derivatives as human peroxisome proliferator-activated receptor alpha (PPARα)-selective agonists” (Bioorg Med Chem Lett, 2019)
